Measurements gathered from unrelated publications.
Compare with care: the assays were run in different laboratories.

COc1cc(C(=O)NC2CCN(C)CC2)c(F)cc1Nc1ncc(C(F)(F)F)c(Oc2cccc3c2C(=O)N(C)C3)n1 — Cmax (human, plasma; oral, 300 mg, single dose, patients): 4.54 µM
CS(=O)(=O)CCNCc1ccc(-c2ccc3ncnc(Nc4ccc(OCc5cccc(F)c5)c(Cl)c4)c3c2)o1 — Tmax (nude mouse, plasma; oral, 100 mg/kg, single dose): 2 h
CC(C)(C)c1ccc(O)c(CN(Cc2cc(C(C)(C)C)ccc2O)C2CCC(NC(N)=O)CC2)c1 (stereo not drawn) — Tmax (male C57BL/6 mouse, plasma; intraperitoneal, 10 mg/kg, single dose): 0.25 h
COc1ccc(C(O)COc2ccc(-c3csc(-c4ccc(OCC(O)c5ccc(OC)c(OC)c5)cc4)n3)cc2)cc1OC (stereo not drawn) — Tmax (C57BL/6 mouse, plasma; oral, 30 mg/kg): 1 h
CC(C)n1cc(C#N)c2cc(-n3cc(C(=O)O)cn3)ccc21 — Cmax (human, plasma; oral, 10 mg, single dose, fasted, healthy volunteers): 313 ng/mL
CO[C@H]1CC[C@H](N2C(=O)CNc3ncc(-c4ccc(C(C)(C)O)nc4)nc32)CC1 — Cmax (human, plasma; oral, 15 mg, multiple doses, patients): 92 ng/mL
CC(C)(O)c1cn(-c2ccc(-c3cc(F)c(CO)c(S(C)(=O)=O)c3)cc2F)c(C(C)(C)c2c(Cl)cccc2Cl)n1 — bioavailability (male cynomolgus monkey, plasma; oral, 3 mg/kg, single dose): 42%
CCc1nc2c(C)cc(N3CCN(CC(=O)N4CC(O)C4)CC3)cn2c1N(C)c1nc(-c2ccc(F)cc2)c(C#N)s1 — Cmax (human, plasma; oral, 1500 mg, single dose, fed, healthy volunteers): 19000 ng/mL
Nc1cc(N2CCCCC2)nc(N)[n+]1[O-] — efflux ratio (Caco-2; 10 µM, 2 h, pH 7.4): 1.72
C[C@H]1O[C@@H](O[C@H]2[C@@H](O)C[C@H](O[C@H]3[C@@H](O)C[C@H](O[C@H]4CC[C@@]5(C)[C@H](CC[C@@H]6[C@@H]5C[C@@H](O)[C@]5(C)[C@@H](C7=CC(=O)OC7)CC[C@]65O)C4)O[C@@H]3C)O[C@@H]2C)C[C@H](O)[C@@H]1O — efflux ratio (Caco-2; 5 µM, 1 h): 6.6
CC(C)(O)c1cn(-c2ccc(-c3cccc(S(C)(=O)=O)c3)cc2)c(C(C)(C)c2ccccc2Cl)n1 — Vd (male cynomolgus monkey, plasma; intravenous, 1 mg/kg, single dose): 1.3 L/kg
C=CC(=O)N1CC2CC(n3nc(-c4ccc(C(=O)Nc5ccccn5)cc4)c4c(N)ncnc43)CC2C1 (stereo not drawn) — Tmax (SCID mouse, plasma; oral, 5 mg/kg): 1 h
